Reference: ChEMBL document CHEMBL4002602, “Design, Synthesis of Novel, Potent, Selective, Orally Bioavailable Adenosine A2A Receptor Antagonists and Their Biological Evaluation” (J Med Chem, 2017)
Converted amounts (≈) assume the structure as drawn.

Tests used:
[1] = tested on: Liver; assay: Metabolic stability in rat liver microsomes assessed as metabolic rate at 1 uM preincubated for 5 mins followed by addition of NADPH measured after 3 to 30 mins by LC-MS/MS analysis; type: ADME, microsome
[2] = tested on: Liver; assay: Metabolic stability in human liver microsomes assessed as metabolic rate at 1 uM preincubated for 5 mins followed by addition of NADPH measured after 3 to 30 mins by LC-MS/MS analysis; type: ADME, microsome
[3] = target: T1, Adenosine receptor A2b (Homo sapiens, UniProt P29275); assay: Displacement of [3H]-MRS-1754 from human adenosine A2B receptor expressed in HEK293 cell membranes measured after 90 mins
T1 sequence (P29275 whole entry): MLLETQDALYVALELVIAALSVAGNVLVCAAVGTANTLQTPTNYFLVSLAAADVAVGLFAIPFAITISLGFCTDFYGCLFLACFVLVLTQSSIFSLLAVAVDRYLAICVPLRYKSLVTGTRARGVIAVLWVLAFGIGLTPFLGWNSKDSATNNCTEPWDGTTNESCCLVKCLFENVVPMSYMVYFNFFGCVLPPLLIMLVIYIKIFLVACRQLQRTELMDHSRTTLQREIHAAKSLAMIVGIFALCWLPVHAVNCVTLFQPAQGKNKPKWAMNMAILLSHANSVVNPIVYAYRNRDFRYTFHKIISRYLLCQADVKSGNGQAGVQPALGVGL

[4] = target: T1, Adenosine receptor A2b; assay: Antagonist activity at human adenosine A2B receptor expressed in HEK293 cell membranes assessed as decrease in NECA/forskolin-induced cAMP level pretreated for 15 mins followed by agonist addition for 15 mins and subsequent forskolin stimulation measured after 30 mins; type: functional, cell-based
[5] = target: T2, hERG (KCNH2) (Homo sapiens, UniProt Q12809); assay: Inhibition of [3H]-astemizole binding to human ERG at 10 uM after 2 hrs by liquid scintillation counting method relative to control; details: probe [3H]-astemizole
T2 sequence (Q12809 whole entry): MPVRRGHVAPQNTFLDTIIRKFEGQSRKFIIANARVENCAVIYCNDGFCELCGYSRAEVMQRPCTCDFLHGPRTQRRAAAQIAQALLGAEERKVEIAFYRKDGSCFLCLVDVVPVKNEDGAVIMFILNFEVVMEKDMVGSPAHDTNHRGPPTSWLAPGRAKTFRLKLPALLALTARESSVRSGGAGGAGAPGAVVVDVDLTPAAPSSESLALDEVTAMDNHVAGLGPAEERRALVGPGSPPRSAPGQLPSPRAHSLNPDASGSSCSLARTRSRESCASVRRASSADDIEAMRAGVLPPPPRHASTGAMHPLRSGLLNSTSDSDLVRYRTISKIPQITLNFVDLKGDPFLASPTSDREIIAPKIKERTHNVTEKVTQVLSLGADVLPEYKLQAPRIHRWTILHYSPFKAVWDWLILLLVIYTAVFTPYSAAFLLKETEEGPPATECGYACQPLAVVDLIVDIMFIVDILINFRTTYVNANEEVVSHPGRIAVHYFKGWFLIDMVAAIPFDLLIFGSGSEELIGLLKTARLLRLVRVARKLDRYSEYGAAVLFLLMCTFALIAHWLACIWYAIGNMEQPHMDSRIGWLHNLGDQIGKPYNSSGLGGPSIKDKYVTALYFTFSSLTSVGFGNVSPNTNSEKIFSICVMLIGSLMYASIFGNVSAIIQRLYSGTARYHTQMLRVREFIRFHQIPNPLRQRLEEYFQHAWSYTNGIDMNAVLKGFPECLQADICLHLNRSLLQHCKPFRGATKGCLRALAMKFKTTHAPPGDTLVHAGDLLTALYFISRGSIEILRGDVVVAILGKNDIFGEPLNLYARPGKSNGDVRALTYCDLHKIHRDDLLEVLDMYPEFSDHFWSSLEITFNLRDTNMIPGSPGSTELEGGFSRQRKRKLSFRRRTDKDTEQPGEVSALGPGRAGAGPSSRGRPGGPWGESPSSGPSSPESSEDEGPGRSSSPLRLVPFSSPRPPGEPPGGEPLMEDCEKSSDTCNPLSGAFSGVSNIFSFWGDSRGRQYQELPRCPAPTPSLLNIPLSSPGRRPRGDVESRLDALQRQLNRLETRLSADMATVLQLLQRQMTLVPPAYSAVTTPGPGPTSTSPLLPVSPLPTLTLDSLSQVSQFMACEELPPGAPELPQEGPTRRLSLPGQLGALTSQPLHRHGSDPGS

[6] = target: T2, hERG (KCNH2); assay: Inhibition of [3H]-astemizole binding to human ERG at 30 uM after 2 hrs by liquid scintillation counting method relative to control; details: probe [3H]-astemizole
[7] = Tmax in Wistar rat at 10 mg/kg administered via oral gavage by LC/MS/MS analysis; type: ADME, organism-based; details: in vivo
Method in brief: (§1)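 Fasted male Wistar rats given 10 mg/kg PO as a suspension in 1% Tween 80, 0.5% w/v NaCMC. Serial plasma sampling (K2EDTA) at 0.25–24 h, acetonitrile precipitation, LC/MS/MS. Non-compartmental analysis per animal; bioavailability calculated against the 3 mg/kg IV group; mean of n=4.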

[8] = AUC (0 to t) in Wistar rat at 3 mg/kg, iv by LC/MS/MS analysis; type: ADME, organism-based; details: in vivo
Method in brief: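 Overnight-fasted male Wistar rats received a 3 mg/kg tail-vein solution (0.6 mg/mL, 5 mL/kg). Vehicle was 10% NMP with PEG300, Cremophor EL and/or HPβ-CD in 0.1 M acetate buffer, pH 4.2; co-solvents varied by compound. Serial K2EDTA blood samples (n=3/time point) taken 0.008–24 h. Plasma measured by LC/MS/MS; non-compartmental AUC0-t per animal.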

[9] = Volume of distribution at steady state in Wistar rat at 3 mg/kg, iv by LC/MS/MS analysis; type: ADME, organism-based; details: in vivo, read-out: Vdss
Method in brief: (§2)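 Male Wistar rats (230 ± 15 g), fasted overnight, given 3 mg/kg IV via tail vein as a solution (0.6 mg/mL, 5 mL/kg) in NMP-based vehicles with acetate buffer pH 4.2. Serial plasma sampling (K2EDTA) from 0.008 to 24 h. Acetonitrile precipitation, then LC/MS/MS. Non-compartmental analysis per animal; mean of n=4.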

[10] = Clearance in Wistar rat at 3 mg/kg, iv by LC/MS/MS analysis; type: ADME, organism-based; details: in vivo; method in brief: as §2
[11] = Elimination half-life in Wistar rat at 3 mg/kg, iv by LC/MS/MS analysis; type: ADME, organism-based; details: in vivo, read-out: beta t1/2 (converted); method in brief: as §2
[12] = Oral bioavailability in Wistar rat at 10 mg/kg administered via gavage by LC/MS/MS analysis; type: ADME, organism-based; details: in vivo; method in brief: as §1
[13] = Equilibrium aqueous solubility of the compound at pH 2.1 after 4 hrs; type: physicochemical; details: aqueous medium
[14] = Equilibrium aqueous solubility of the compound at pH 4 after 4 hrs; type: physicochemical; details: aqueous medium
[15] = Equilibrium aqueous solubility of the compound at pH 7.4 after 4 hrs; type: physicochemical; details: aqueous medium
[16] = target: Adenosine receptor A2a (Homo sapiens, UniProt P29274); assay: Antagonist activity at human adenosine A2A receptor expressed in HEK293 cell membranes assessed as decrease in CGS-21680-induced cAMP level pretreated for 15 mins followed by agonist addition for 30 mins
Adenosine receptor A2a, sequence (P29274 whole entry): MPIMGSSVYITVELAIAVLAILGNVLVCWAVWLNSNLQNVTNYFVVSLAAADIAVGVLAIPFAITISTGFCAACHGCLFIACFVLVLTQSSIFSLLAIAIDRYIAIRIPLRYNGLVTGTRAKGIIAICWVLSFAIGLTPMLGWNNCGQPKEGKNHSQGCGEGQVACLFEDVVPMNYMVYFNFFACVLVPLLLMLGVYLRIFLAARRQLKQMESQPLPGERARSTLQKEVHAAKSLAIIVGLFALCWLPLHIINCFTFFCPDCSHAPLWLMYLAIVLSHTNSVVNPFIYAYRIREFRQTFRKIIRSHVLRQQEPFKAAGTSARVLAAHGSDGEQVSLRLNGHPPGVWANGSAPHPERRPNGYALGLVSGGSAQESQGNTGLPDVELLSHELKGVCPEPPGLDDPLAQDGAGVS

[17] = target: T3, Adenosine receptor A2b (Homo sapiens) (UniProt P29275); assay: Displacement of [3H]-MRS-1754 from human adenosine A2B receptor expressed in HEK293 cell membranes at 1 uM measured after 90 mins relative to control
T3 sequence (whole entry): T1 sequence (P29275 whole entry)

[18] = target: T4, Adenosine receptor A3 (Homo sapiens) (UniProt P0DMS8); assay: Displacement of [3H]-HEMADO from human adenosine A3 receptor expressed in HEK293 cell membranes at 1 uM measured after 90 mins relative to control
T4 sequence (whole entry): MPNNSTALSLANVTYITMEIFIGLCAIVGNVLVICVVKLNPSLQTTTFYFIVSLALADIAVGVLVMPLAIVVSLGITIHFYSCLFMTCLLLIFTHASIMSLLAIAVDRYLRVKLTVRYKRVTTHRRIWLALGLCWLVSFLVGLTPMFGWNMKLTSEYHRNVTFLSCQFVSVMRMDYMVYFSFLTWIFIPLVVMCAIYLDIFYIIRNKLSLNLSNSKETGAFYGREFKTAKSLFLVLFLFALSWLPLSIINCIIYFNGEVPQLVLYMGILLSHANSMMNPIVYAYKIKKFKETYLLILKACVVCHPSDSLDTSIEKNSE

[19] = target: Cytochrome P450 2C19 (Homo sapiens, UniProt P33261); assay: Inhibition of CYP2C19 in human liver microsomes at 5 to 25 uM using (S)mephenytoin as substrate preincubated for 5 mins with substrate followed by NADPH addition measured after 40 mins by LC-MS/MS analysis; type: ADME; details: microsomes, 40 min, 25 µM
Cytochrome P450 2C19, sequence (P33261 whole entry): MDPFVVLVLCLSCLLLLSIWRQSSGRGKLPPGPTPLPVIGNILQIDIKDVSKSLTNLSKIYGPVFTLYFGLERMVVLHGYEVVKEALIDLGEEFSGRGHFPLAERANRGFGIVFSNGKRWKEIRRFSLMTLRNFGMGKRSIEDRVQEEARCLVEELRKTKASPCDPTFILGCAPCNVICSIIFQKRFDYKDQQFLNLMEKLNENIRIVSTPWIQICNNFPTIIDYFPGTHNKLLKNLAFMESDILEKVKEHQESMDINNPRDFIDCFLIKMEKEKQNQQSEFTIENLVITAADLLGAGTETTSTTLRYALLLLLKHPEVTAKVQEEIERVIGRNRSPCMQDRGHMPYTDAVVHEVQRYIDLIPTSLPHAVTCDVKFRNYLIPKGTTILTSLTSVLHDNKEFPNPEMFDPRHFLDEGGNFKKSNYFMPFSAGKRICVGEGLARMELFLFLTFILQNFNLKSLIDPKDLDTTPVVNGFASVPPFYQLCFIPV

[20] = target: Cytochrome P450 2D6 (Homo sapiens, UniProt P10635); assay: Inhibition of CYP2D6 in human liver microsomes at 5 to 25 uM using dextromethorphan as substrate preincubated for 5 mins with substrate followed by NADPH addition measured after 10 mins by LC-MS/MS analysis; type: ADME; details: microsomes, 10 min, 25 µM
Cytochrome P450 2D6, sequence (P10635 whole entry): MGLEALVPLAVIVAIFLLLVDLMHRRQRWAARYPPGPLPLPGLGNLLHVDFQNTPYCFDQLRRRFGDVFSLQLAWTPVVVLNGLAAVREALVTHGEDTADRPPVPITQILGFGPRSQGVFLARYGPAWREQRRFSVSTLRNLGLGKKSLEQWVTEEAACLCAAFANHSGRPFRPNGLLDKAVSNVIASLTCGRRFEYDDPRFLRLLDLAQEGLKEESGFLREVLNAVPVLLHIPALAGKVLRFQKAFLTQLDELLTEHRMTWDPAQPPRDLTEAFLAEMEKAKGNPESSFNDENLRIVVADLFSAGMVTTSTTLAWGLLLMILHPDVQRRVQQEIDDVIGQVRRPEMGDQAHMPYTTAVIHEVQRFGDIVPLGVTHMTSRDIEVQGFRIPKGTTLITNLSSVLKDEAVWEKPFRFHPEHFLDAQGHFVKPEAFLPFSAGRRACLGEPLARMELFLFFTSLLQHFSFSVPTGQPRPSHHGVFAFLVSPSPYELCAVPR

[21] = target: Cytochrome P450 3A (Homo sapiens, UniProt P08684+P20815+Q9HB55+P24462); assay: Inhibition of CYP3A in human liver microsomes at 5 to 25 uM using testosterone as substrate preincubated for 5 mins with substrate followed by NADPH addition measured after 10 mins by LC-MS/MS analysis; type: ADME; details: microsomes, 10 min, 25 µM

CCN(CC)C1CCC(C)(C(=O)Nc2nc3c(OC)ccc(N4CCOCC4)c3s2)CC1 (stereo not given)
Drug metabolism [1]: 0.01 nmol/min/mg | Drug metabolism [2]: 0.03 nmol/min/mg | Ki [3]: 500 nM | Ki [4]: 650 nM | inhibition at 2 h, 10 µM [5]: 13% | inhibition at 2 h, 30 µM [6]: 18% | Tmax [7]: 0.63 h | AUC(0-t) [8]: 2.7 µM·h | Vd [9]: 6.1 L/kg | clearance [10]: 37.2 mL/min/kg | half-life [11]: 2.4 h | bioavailability [12]: 61% | solubility thermodynamic at 4 h [13]: 1840 µM (≈ 848 µg/mL) | solubility thermodynamic at 4 h [14]: 1810 µM (≈ 832 µg/mL) | solubility thermodynamic at 4 h [15]: 1590 µM (≈ 731 µg/mL) | Ki [16]: 0.2 nM

COc1ccc(N2CCOCC2)c2sc(NC(=O)C3(C)CCC(C)(O)CC3)nc12 (stereo not given)
Drug metabolism [1]: < 0.04 nmol/min/mg | Drug metabolism [2]: < 0.04 nmol/min/mg | Ki [3]: 500 nM | Ki [4]: 2000 nM | inhibition at 2 h, 30 µM [6]: 26% | Tmax [7]: 0.5 h | AUC(0-t) [8]: 3.7 µM·h | Vd [9]: 1.5 L/kg | clearance [10]: 32 mL/min/kg | half-life [11]: 0.6 h | bioavailability [12]: 63% | solubility thermodynamic at 4 h [13]: 139 µM (≈ 58.3 µg/mL) | solubility thermodynamic at 4 h [14]: 111 µM (≈ 46.6 µg/mL) | solubility thermodynamic at 4 h [15]: 114 µM (≈ 47.8 µg/mL) | Ki [16]: 0.25 nM

COc1ccc(N2CCOCC2)c2sc(NC(=O)C(C)(C)Oc3ccc(F)cc3)nc12
inhibition [17]: 0% | inhibition [18]: 11% | Drug metabolism [1]: 0.04 nmol/min/mg | Drug metabolism [2]: 0.02 nmol/min/mg | Ki [3]: 10000 nM | inhibition at 2 h, 10 µM [5]: < 5% | Tmax [7]: 0.5 h | AUC(0-t) [8]: 7.6 µM·h | Vd [9]: 1.4 L/kg | clearance [10]: 15 mL/min/kg | half-life [11]: 6.3 h | bioavailability [12]: 6% | solubility thermodynamic at 4 h [13]: < 6 µM | solubility thermodynamic at 4 h [14]: < 6 µM | solubility thermodynamic at 4 h [15]: < 6 µM | inhibition (INH) [19]: Not Active | inhibition (INH) [20]: Not Active | inhibition (INH) [21]: Not Active | Ki [16]: 4.2 nM

COc1ccc(N2CCOCC2)c2sc(NC(=O)C(C)(C)Oc3ccc(F)c(F)c3)nc12
inhibition [17]: 34% | inhibition [18]: 28% | Drug metabolism [1]: 0.09 nmol/min/mg | Drug metabolism [2]: 0.07 nmol/min/mg | Ki [3]: 5000 nM | inhibition at 2 h, 10 µM [5]: < 5% | Tmax [7]: 0.5 h | AUC(0-t) [8]: 10.7 µM·h | Vd [9]: 2.1 L/kg | clearance [10]: 10.2 mL/min/kg | half-life [11]: 5.5 h | bioavailability [12]: 17% | solubility thermodynamic at 4 h [13]: < 6 µM | solubility thermodynamic at 4 h [14]: < 6 µM | solubility thermodynamic at 4 h [15]: < 6 µM | inhibition (INH) [19]: Not Active | inhibition (INH) [20]: Not Active | inhibition (INH) [21]: Not Active | Ki [16]: 2.4 nM

COc1cnc(N2CCOCC2)c2sc(NC(=O)C(C)(C)Oc3ccc(F)cc3)nc12
inhibition [17]: 24% | inhibition [18]: 46% | Drug metabolism [1]: < 0.04 nmol/min/mg | Drug metabolism [2]: < 0.04 nmol/min/mg | Ki [3]: 1400 nM | Ki [4]: 2000 nM | inhibition at 2 h, 10 µM [5]: < 10% | inhibition at 2 h, 30 µM [6]: < 10% | Tmax [7]: 2.75 h | AUC(0-t) [8]: 16.4 µM·h | Vd [9]: 2.1 L/kg | clearance [10]: 6.6 mL/min/kg | half-life [11]: 5.4 h | bioavailability [12]: 21.7% | solubility thermodynamic at 4 h [13]: < 6 µM | solubility thermodynamic at 4 h [14]: < 6 µM | solubility thermodynamic at 4 h [15]: < 6 µM | inhibition (INH) [19]: Not Active | inhibition (INH) [20]: Not Active | inhibition (INH) [21]: Not Active | Ki [16]: 6.5 nM
